ChEMBL document CHEMBL3286116, “Synthesis, biological evaluation and structure-activity correlation study of a series of imidazol-based compounds as Candida albicans inhibitors” (Eur J Med Chem, 2014)
≈ marks a conversion by molar mass, not a printed value.

What was measured:
Format in all cases: functional
Nakaseomyces glabratus [1] = test: Antifungal activity against Candida glabrata PMC 0807 after 48 hrs by CLSI broth microdilution method; conditions: PMC 0807, 48 h
In short: (§1)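 Yeast CLSI broth microdilution (M27-A3). Compounds dissolved in DMSO at 100× the top test concentration, then diluted as serial two-fold dilutions in RPMI 1640 to final 0.125–64. Inoculum was 1.0–1.5 × 10^3 cells mL−1, incubated at 35 °C and read for growth at 48 h. MIC is the lowest concentration giving ≥50% growth inhibition versus growth control. Reported as the median of five replicates and as the geometric mean.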

Pichia kudriavzevii [2] = test: Antifungal activity against Candida krusei PMC 0613 after 48 hrs by CLSI broth microdilution method; conditions: PMC 0613, 48 h; in short: as §1
[3] = tested on: Trichophyton mentagrophytes; test: Antifungal activity against Trichophyton mentagrophytes PMC 6515 after 72 hrs by CLSI broth microdilution method; conditions: PMC 6515, 72 h
In short: (§2)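 Dermatophytes tested by CLSI broth microdilution for filamentous fungi (M38-A2). Serial two-fold dilutions of DMSO-dissolved compound in RPMI 1640, final 0.125–64. Inoculum was 0.4–5 × 10^4 CFU mL−1, incubated at 35 °C and read at 72 h. MIC80 is the lowest concentration giving ≥80% growth inhibition versus growth control. Median of five replicates, plus geometric mean.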

Candida albicans [4] = test: Antifungal activity against Candida albicans ATCC 24433 after 48 hrs by CLSI broth microdilution method; conditions: ATCC 24433, 48 h; in short: as §1
Cryptococcus neoformans [5] = test: Antifungal activity against Cryptococcus neoformans PMC 2107 after 72 hrs by CLSI broth microdilution method; conditions: PMC 2107, 72 h
In short: (§3)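 Cryptococcus neoformans tested by CLSI broth microdilution in RPMI 1640, with serial two-fold dilutions from DMSO stocks at 100× the top concentration, final 0.125–64. Inoculum was 1.0–1.5 × 10^3 cells mL−1 at 35 °C, with growth read at 72 h. MIC is the lowest concentration with ≥50% growth inhibition versus control. Median of five replicates, plus geometric mean.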

Pichia kudriavzevii [6] = test: Antifungal activity against Candida krusei DSM 6128 after 48 hrs by CLSI broth microdilution method; conditions: DSM 6128, 48 h; in short: as §1
Candida albicans [7] = test: Antifungal activity against Candida albicans ATCC 10261 after 48 hrs by CLSI broth microdilution method; conditions: ATCC 10261, 48 h; in short: as §1
Candida tropicalis [8] = test: Antifungal activity against Candida tropicalis DSM 11953 after 48 hrs by CLSI broth microdilution method; conditions: DSM 11953, 48 h; in short: as §1
[9] = tested on: Trichophyton mentagrophytes; test: Antifungal activity against Trichophyton mentagrophytes PMC 6552 after 72 hrs by CLSI broth microdilution method; conditions: PMC 6552, 72 h; in short: as §2
Cryptococcus neoformans [10] = test: Antifungal activity against Cryptococcus neoformans PMC 2136 after 72 hrs by CLSI broth microdilution method; conditions: PMC 2136, 72 h; in short: as §3
Nannizzia gypsea [11] = test: Antifungal activity against Microsporum gypseum PMC 7331 after 72 hrs by CLSI broth microdilution method; conditions: PMC 7331, 72 h; in short: as §2
Cryptococcus neoformans [12] = test: Antifungal activity against Cryptococcus neoformans DSM 11959 after 72 hrs by CLSI broth microdilution method; conditions: DSM 11959, 72 h; in short: as §3
[13] = tested on: Trichophyton mentagrophytes; test: Antifungal activity against Trichophyton mentagrophytes PMC 6509 after 72 hrs by CLSI broth microdilution method; conditions: PMC 6509, 72 h; in short: as §2
Cryptococcus neoformans [14] = test: Antifungal activity against Cryptococcus neoformans PMC 2123 after 72 hrs by CLSI broth microdilution method; conditions: PMC 2123, 72 h; in short: as §3
Nannizzia gypsea [15] = test: Antifungal activity against Microsporum gypseum DSM 3824 after 72 hrs by CLSI broth microdilution method; conditions: DSM 3824, 72 h; in short: as §2
[16] = tested on: Trichophyton mentagrophytes; test: Antifungal activity against Trichophyton mentagrophytes PMC 6531 after 72 hrs by CLSI broth microdilution method; conditions: PMC 6531, 72 h; in short: as §2
Candida albicans [17] = test: Antifungal activity against Candida albicans ATCC 90028 after 48 hrs by CLSI broth microdilution method; conditions: ATCC 90028, 48 h; in short: as §1
Candida albicans [18] = test: Antifungal activity against Candida albicans ATCC 10231 after 48 hrs by CLSI broth microdilution method; conditions: ATCC 10231, 48 h; in short: as §1
Cryptococcus neoformans [19] = test: Antifungal activity against Cryptococcus neoformans PMC 2102 after 72 hrs by CLSI broth microdilution method; conditions: PMC 2102, 72 h; in short: as §3
Candida albicans [20] = test: Antifungal activity against Candida albicans PMC 1011 after 48 hrs by CLSI broth microdilution method; conditions: PMC 1011, 48 h; in short: as §1
Cryptococcus neoformans [21] = test: Antifungal activity against Cryptococcus neoformans PMC 2111 after 72 hrs by CLSI broth microdilution method; conditions: PMC 2111, 72 h; in short: as §3
Nannizzia gypsea [22] = test: Antifungal activity against Microsporum gypseum PMC 7303 after 72 hrs by CLSI broth microdilution method; conditions: PMC 7303, 72 h; in short: as §2
Candida tropicalis [23] = test: Antifungal activity against Candida tropicalis PMC 0910 after 48 hrs by CLSI broth microdilution method; conditions: PMC 0910, 48 h; in short: as §1
Cryptococcus neoformans [24] = test: Antifungal activity against Cryptococcus neoformans PMC 2103 after 72 hrs by CLSI broth microdilution method; conditions: PMC 2103, 72 h; in short: as §3
Candida albicans [25] = test: Antifungal activity against Candida albicans ATCC 3153 after 48 hrs by CLSI broth microdilution method; conditions: ATCC 3153, 48 h; in short: as §1
[26] = tested on: Trichophyton mentagrophytes; test: Antifungal activity against Trichophyton mentagrophytes PMC 6503 after 72 hrs by CLSI broth microdilution method; conditions: PMC 6503, 72 h; in short: as §2
Candida parapsilosis [27] = test: Antifungal activity against Candida parapsilosis DSM 11224 after 48 hrs by CLSI broth microdilution method; conditions: Lodderomyces parapsilosis, DSM 11224, 48 h; in short: as §1
Candida albicans [28] = test: Antifungal activity against Candida albicans ATCC 20891 after 48 hrs by CLSI broth microdilution method; conditions: ATCC 20891, 48 h; in short: as §1
Candida parapsilosis [29] = test: Antifungal activity against Candida parapsilosis ATCC 22019 after 48 hrs by CLSI broth microdilution method; conditions: Lodderomyces parapsilosis, ATCC 22019, 48 h; in short: as §1
Nakaseomyces glabratus [30] = test: Antifungal activity against Candida glabrata PMC 0805 after 48 hrs by CLSI broth microdilution method; conditions: PMC 0805, 48 h; in short: as §1
Candida albicans [31] = test: Antifungal activity against Candida albicans ATCC 76615 after 48 hrs by CLSI broth microdilution method; conditions: ATCC 76615, 48 h; in short: as §1
Cryptococcus neoformans [32] = test: Antifungal activity against Cryptococcus neoformans PMC 2115 after 72 hrs by CLSI broth microdilution method; conditions: PMC 2115, 72 h; in short: as §3
[33] = tested on: Trichophyton mentagrophytes; test: Antifungal activity against Trichophyton mentagrophytes DSM 4870 after 72 hrs by CLSI broth microdilution method; conditions: DSM 4870, 72 h; in short: as §2

## O=C(OC(Cn1ccnc1)c1ccc(Cl)cc1)N1CCN(c2ccc([N+](=O)[O-])cc2)CC1 (stereo unspecified)
Nakaseomyces glabratus [1]
  MIC50: 64 µg/mL (≈ 140 µM)
Pichia kudriavzevii [2]
  MIC50: 16 µg/mL (≈ 35.1 µM)
[3]
  MIC80: 32 µg/mL (≈ 70.2 µM)
Candida albicans [4]
  MIC50: 32 µg/mL (≈ 70.2 µM)
Cryptococcus neoformans [5]
  MIC50: 8 µg/mL (≈ 17.5 µM)
Pichia kudriavzevii [6]
  MIC50: 128 µg/mL (≈ 281 µM)
Candida albicans [7]
  MIC50: 8 µg/mL (≈ 17.5 µM)
Candida tropicalis [8]
  MIC50: 128 µg/mL (≈ 281 µM)
[9]
  MIC80: 32 µg/mL (≈ 70.2 µM)
Cryptococcus neoformans [10]
  MIC50: 8 µg/mL (≈ 17.5 µM)
Nannizzia gypsea [11]
  MIC80: 16 µg/mL (≈ 35.1 µM)
Cryptococcus neoformans [12]
  MIC50: 8 µg/mL (≈ 17.5 µM)
[13]
  MIC80: 32 µg/mL (≈ 70.2 µM)
Cryptococcus neoformans [14]
  MIC50: 64 µg/mL (≈ 140 µM)
Nannizzia gypsea [15]
  MIC80: 64 µg/mL (≈ 140 µM)
[16]
  MIC80: 32 µg/mL (≈ 70.2 µM)
Candida albicans [17]
  MIC50: 2 µg/mL (≈ 4.39 µM)
Candida albicans [18]
  MIC50: 16 µg/mL (≈ 35.1 µM)
Cryptococcus neoformans [19]
  MIC50: 16 µg/mL (≈ 35.1 µM)
Candida albicans [20]
  MIC50: 16 µg/mL (≈ 35.1 µM)
Cryptococcus neoformans [21]
  MIC50: 8 µg/mL (≈ 17.5 µM)
Nannizzia gypsea [22]
  MIC80: 32 µg/mL (≈ 70.2 µM)
Candida tropicalis [23]
  MIC50: 64 µg/mL (≈ 140 µM)
Cryptococcus neoformans [24]
  MIC50: 8 µg/mL (≈ 17.5 µM)
Candida albicans [25]
  MIC50: 16 µg/mL (≈ 35.1 µM)
[26]
  MIC80: 64 µg/mL (≈ 140 µM)
Candida parapsilosis [27]
  MIC50: 4 µg/mL (≈ 8.77 µM)
Candida albicans [28]
  MIC50: 8 µg/mL (≈ 17.5 µM)
Candida parapsilosis [29]
  MIC50: 8 µg/mL (≈ 17.5 µM)
Nakaseomyces glabratus [30]
  MIC50: 64 µg/mL (≈ 140 µM)
Candida albicans [31]
  MIC50: 128 µg/mL (≈ 281 µM)
Cryptococcus neoformans [32]
  MIC50: 32 µg/mL (≈ 70.2 µM)
[33]
  MIC80: 64 µg/mL (≈ 140 µM)

## O=C(O[C@@H](Cn1ccnc1)c1ccc(Cl)cc1)N1CCN(c2ccc(Cl)cc2)CC1
Nakaseomyces glabratus [1]
  MIC50: 32 µg/mL (≈ 71.9 µM)
Pichia kudriavzevii [2]
  MIC50: 8 µg/mL (≈ 18 µM)
[3]
  MIC80: 4 µg/mL (≈ 8.98 µM)
Candida albicans [4]
  MIC50: 8 µg/mL (≈ 18 µM)
Cryptococcus neoformans [5]
  MIC50: 2 µg/mL (≈ 4.49 µM)
Pichia kudriavzevii [6]
  MIC50: 128 µg/mL (≈ 287 µM)
Candida albicans [7]
  MIC50: 4 µg/mL (≈ 8.98 µM)
Candida tropicalis [8]
  MIC50: 64 µg/mL (≈ 144 µM)
[9]
  MIC80: 8 µg/mL (≈ 18 µM)
Cryptococcus neoformans [10]
  MIC50: 2 µg/mL (≈ 4.49 µM)
Nannizzia gypsea [11]
  MIC80: 16 µg/mL (≈ 35.9 µM)
Cryptococcus neoformans [12]
  MIC50: 2 µg/mL (≈ 4.49 µM)
[13]
  MIC80: 8 µg/mL (≈ 18 µM)
Cryptococcus neoformans [14]
  MIC50: 2 µg/mL (≈ 4.49 µM)
Nannizzia gypsea [15]
  MIC80: 8 µg/mL (≈ 18 µM)
[16]
  MIC80: 8 µg/mL (≈ 18 µM)
Candida albicans [17]
  MIC50: 4 µg/mL (≈ 8.98 µM)
Candida albicans [18]
  MIC50: 8 µg/mL (≈ 18 µM)
Cryptococcus neoformans [19]
  MIC50: 4 µg/mL (≈ 8.98 µM)
Candida albicans [20]
  MIC50: 4 µg/mL (≈ 8.98 µM)
Cryptococcus neoformans [21]
  MIC50: 2 µg/mL (≈ 4.49 µM)
Nannizzia gypsea [22]
  MIC80: 8 µg/mL (≈ 18 µM)
Candida tropicalis [23]
  MIC50: 16 µg/mL (≈ 35.9 µM)
Cryptococcus neoformans [24]
  MIC50: 2 µg/mL (≈ 4.49 µM)
Candida albicans [25]
  MIC50: 4 µg/mL (≈ 8.98 µM)
[26]
  MIC80: 4 µg/mL (≈ 8.98 µM)
Candida parapsilosis [27]
  MIC50: 8 µg/mL (≈ 18 µM)
Candida albicans [28]
  MIC50: 8 µg/mL (≈ 18 µM)
Candida parapsilosis [29]
  MIC50: 1 µg/mL (≈ 2.25 µM)
Nakaseomyces glabratus [30]
  MIC50: 8 µg/mL (≈ 18 µM)
Candida albicans [31]
  MIC50: 8 µg/mL (≈ 18 µM)
Cryptococcus neoformans [32]
  MIC50: 4 µg/mL (≈ 8.98 µM)
[33]
  MIC80: 8 µg/mL (≈ 18 µM)
